CHRM5 antagonist: antagonists of human muscarinic M5 receptor (CHRM5); P08912; inhibition, % at 3 µM; 360,000 compounds, 0.59% hits; CHO-hM5 cells, Fluo-8 calcium fluorescence, ACh EC80;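 active = inhibition above a per-plate cutoff, the mean of that plate's test compounds plus 3 SD, cut at about 27% in these data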;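 also: 0% = acetylcholine EC80 with DMSO and 100% = DMSO without agonist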
Target sequence (P08912 whole entry, looked up): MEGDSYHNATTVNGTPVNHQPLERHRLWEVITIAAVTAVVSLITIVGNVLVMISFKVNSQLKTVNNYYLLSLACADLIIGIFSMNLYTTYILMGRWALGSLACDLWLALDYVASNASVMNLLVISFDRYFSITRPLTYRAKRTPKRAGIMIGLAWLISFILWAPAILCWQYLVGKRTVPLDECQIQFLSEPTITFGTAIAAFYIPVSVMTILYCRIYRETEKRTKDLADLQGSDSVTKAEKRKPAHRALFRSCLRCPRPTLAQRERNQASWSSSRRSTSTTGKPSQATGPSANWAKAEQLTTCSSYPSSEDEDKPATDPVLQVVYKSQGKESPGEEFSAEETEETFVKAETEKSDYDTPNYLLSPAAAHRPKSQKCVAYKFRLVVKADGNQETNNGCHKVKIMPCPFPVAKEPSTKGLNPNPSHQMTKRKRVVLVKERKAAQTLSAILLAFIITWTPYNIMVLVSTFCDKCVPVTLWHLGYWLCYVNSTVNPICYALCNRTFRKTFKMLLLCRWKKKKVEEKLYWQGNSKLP
CHRM5 PAM: CHRM5 positive allosteric modulation; activation, % at 3 µM; P08912; CHO-K1 hM5, Fluo-8 calcium, ACh EC20 PAM; 0% = ACh EC20, 100% = ACh EC100; 360,000 compounds, 0.3% hits; AID 624038;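 active = activation above the run cutoff, the mean activation of all test compounds plus 3 SD, cut at about 18% in these data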
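Probe or stimulus: acetylcholine, EC20 level; Assay system: human M5 receptor in CHO-K1 cells; Schedule: compound preincubation 140 s before EC20 acetylcholine addition; Technique: intracellular calcium via Fluo-8 fluorescence; Dosing: single-point, 3 µM nominal; Read-out basis: percent activation from peak-over-basal fluorescence ratio, scaled EC20-to-EC100 acetylcholine; Repeats: one well per compound, no replicates.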
CHRM4 antagonist: antagonists of human muscarinic M4 receptor (CHRM4) | P08173 | 360,000 compounds, 0.73% hits | inhibition, % at 3 µM | CHO-hM4 cells, ACh EC80, Fluo-8 calcium fluorescence;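 active = inhibition above its plate's cutoff, the mean inhibition of sample wells plus 3 SD, cut at about 27% in these data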;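 also: 0% = acetylcholine EC80 with DMSO and 100% = DMSO without agonist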
M4 ag: CHRM4 agonism in calcium assay; P08173; CHO-K1 hM4/Gqi5, Fluo-8 calcium fluorescence; vehicle 0%, full acetylcholine response 100%; activation, % at 3 µM; 360,000 compounds, 0.14% hits;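 active = activation above the run mean over all test wells plus 3 SD, cut at about 32% in these data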;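 also: peak over basal fluorescence ratio per well then scaled between controls; 0% = DMSO wells and 100% = acetylcholine at EC100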
CHRM4 PAM: CHRM4 positive allosteric modulation. 360,000 compounds, 0.4% hits. P08173. activation, % at 3 µM. CHO-K1 hM4/Gqi5, Fluo-8 calcium fluorescence, ACh EC20; 0% = ACh EC20, 100% = maximal ACh. AID 624126;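 active = activation above its plate's cutoff, the mean activation of sample wells plus 3 SD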
M5 ag: agonists of human muscarinic M5 receptor (CHRM5); P08912; 360,000 compounds, 0.19% hits; CHO-K1 hM5 cells, Fluo-8 calcium fluorescence; 0% DMSO wells, 100% maximal acetylcholine response; AID 624037; activation, % at 3 µM;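 active = activation above the run's mean over test compounds plus 3 SD, cut at about 23% in these data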;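 also: signal is peak over basal fluorescence ratio across the kinetic read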
Starred values were filed as active, the others as inactive. Shown are actives, neighbours in structure and some others; about 1.8% of the full set was active somewhere.

SMILES | CHRM5 antagonist | CHRM5 PAM | CHRM4 antagonist | M4 ag | CHRM4 PAM | M5 ag
O=C(C1=C(O)C(=O)N(CCCn2ccnc2)C1c1cccc(Br)c1)c1ccco1 (stereo unspecified) | 14.0 | -2.8 | -0.3 | 1.5 | 0.6 | -4.9
CCS(=O)(=O)N1CCN(C(=O)c2ccco2)CC1 | -4.2 | 1.1 | -1.1 | 2.4 | 3.0 | 2.3
CC(C)OC(=O)c1ccc2nc3ccccc3nc2c1 | -6.6 | 5.5 | 3.2 | 1.8 | 7.7 | -3.3
Cc1cccc(NC(=O)CN2CCN(C(=O)c3cnn(Cc4ccccc4)c3)CC2)c1C | 11.3 | 7.3 | -1.3 | 3.0 | 17.0 | 2.2
COc1cccc(N=Nc2ccc(O)c3ncccc23)c1 | 28.4* | -19.4 | 34.1* | 30.4 | -9.2 | 54.3*
CN1CCN(C2Cc3cc(Cl)ccc3Sc3cc(F)ccc32)CC1 (stereo unspecified) | 58.8* | -31.8 | 94.2* | 22.8 | -64.4 | -17.6
CCC1CCCCN1C(=S)NC(=O)c1cccs1 (stereo unspecified) | 1.3 | 6.3 | 7.5 | 0.3 | -0.7 | -0.9
CCOC(=O)C1=CC[C@@H](c2ccccc2C(F)(F)F)N(S(=O)(=O)c2ccc(C)cc2)[C@H]1c1ccc(C#N)cc1 | 11.8 | -5.4 | 5.1 | -0.2 | -0.2 | 1.0
O=C(CN1C(=O)NC2(CCCC2)C1=O)N1CCN(S(=O)(=O)c2cc(Cl)ccc2Cl)CC1 | -1.2 | 0.0 | -3.7 | 3.2 | 1.6 | 2.8
C=CCn1c(SCc2nc3ccccc3c(=O)[nH]2)nc2scc(C3CC3)c2c1=O | 7.7 | 1.9 | -2.7 | 1.4 | 10.9 | -3.6
CCN(CC)CCn1c(=S)[nH]c2cc3c(cc2c1=O)OCO3 | -2.5 | -4.3 | -8.5 | 0.1 | 6.6 | 1.4
CCN(CC(=O)Nc1c(F)cccc1F)C(=O)c1cccc(S(=O)(=O)NCc2ccccc2)c1 | 7.8 | -3.3 | -6.2 | 1.4 | 5.1 | -1.0
O=[N+]([O-])c1ccc(S(=O)Cc2ccccc2)c([N+](=O)[O-])c1 (stereo unspecified) | 21.1 | -11.1 | 76.8* | 5.7 | -9.6 | 6.5
Nc1ncnc2c1ncn2C1OC(C(=O)NC2CC2)C(O)C1O (stereo unspecified) | 2.1 | 2.4 | 36.3* | 0.2 | -8.4 | -0.1
O=C(Cc1ccccc1)N/N=C/c1cc(Br)c(Br)o1 | 5.0 | -7.1 | -9.0 | -0.9 | 28.4* | 0.8
Cc1ccc(C(=O)NC(=S)NNC(=O)c2ccccc2O)cc1 | 8.3 | -3.4 | -2.4 | 0.2 | 3.1 | 1.3
CN(CC(=O)Nc1ccc(C#N)cc1)CC(=O)Nc1ccc(N2CCOCC2)cc1 | 4.3 | -2.5 | 0.8 | 1.6 | -3.8 | 0.7
OC(c1cc(-c2cccc(Cl)c2)nc2ccccc12)C1CCCCN1 (stereo unspecified) | 8.3 | -1.1 | 37.0* | 22.8 | 10.9 | 3.2
COc1cc(NC(=O)COc2cc(O)c3c(c2)OC(C)(C)CC3=O)cc(OC)c1OC | 42.7* | -24.5 | 2.8 | 30.6 | -9.6 | 13.4
COc1ccc(C(c2nnnn2C2CCCCC2)N2CCN(C/C=C/c3ccccc3)CC2)cc1 (stereo unspecified) | 58.3* | -22.3 | 30.8* | 1.3 | -16.3 | -7.3
O=C1/C(=C/c2cccc(Br)c2)SC(=S)N1CCC(=O)N(CCO)c1ccccc1 | 3.9 | 9.3 | -8.2 | 1.3 | 3.9 | 1.5
CN1C(=O)c2ccccc2Sc2ccc(NC(=O)NC3CC3)cc21 | 16.5 | 37.9* | -18.7 | 2.9 | 8.8 | 2.7
CCOC(=O)C1=C(C)NC(C)=C(C(=O)OCC)C1C(=O)OCC(=O)NC1(C#N)CCCCC1 | 22.6 | -27.1 | 10.9 | 26.4 | -2.0 | 5.5
NS(=O)(=O)c1ccc(CCNC(=O)NC2(C(F)(F)F)Oc3ccccc3O2)cc1 | -12.2 | 30.9* | 7.0 | 0.4 | -7.0 | -12.9
CC(C)(C)NC(=O)Cn1nnc(-c2ccccc2NC(=O)c2cnccn2)n1 | -4.0 | 11.9 | -4.8 | 1.2 | 5.8 | -1.8
SMILES | CHRM5 antagonist | CHRM5 PAM | CHRM4 antagonist | M4 ag | CHRM4 PAM | M5 ag
CC(C)c1ccc(C(C(=O)NC2CCCCC2)N(C(=O)c2csnn2)C2CC2)cc1 (stereo unspecified) | -1.2 | 3.3 | -14.5 | 0.8 | 10.2 | -2.2
CC(C)C[C@H]1CNC(=S)N1CC1CCN(CCCC2CCCCC2)CC1 | 15.2 | -18.9 | 55.1* | 1.3 | -15.0 | -3.1
Cc1cccc(C(=O)NNC(=S)NC(=O)c2ccccc2)c1 | 23.3 | -27.2 | 18.4 | 118.4* | -16.9 | 56.6*
CCOc1ccccc1N1CCN(c2ncnc3scc(-c4ccc(OC)cc4)c23)CC1 | 14.3 | -15.2 | 26.9* | 7.9 | -12.7 | -5.4
NS(=O)(=O)c1ccc(-c2ccc(/C=N/Nc3ccc(C(=O)O)cc3)o2)cc1 | 6.5 | -5.6 | -1.9 | 0.7 | 10.1 | -0.6
CCS(=O)(=O)c1ccc(O)c(NC(=O)CC2(CC(=O)O)CCCC2)c1 | -14.7 | 19.2* | -9.8 | 0.8 | 10.4 | 6.7
C/C(=N\N(Cc1ccccc1)c1ccccc1)c1ccncc1 | 7.3 | 0.1 | -7.4 | -0.9 | -0.5 | -3.6
COc1ccccc1C(c1c(N)n(C)c(=O)n(C)c1=O)C(C)[N+](=O)[O-] (stereo unspecified) | 27.9* | -15.5 | -7.2 | 1.7 | -0.2 | -8.0
Cc1ccc(NS(=O)(=O)c2ccc(-n3cccn3)cc2)cc1F | 13.5 | -5.5 | 7.1 | 11.9 | -3.5 | 5.0
CC(C)Cn1c(N)c(C(=O)COC(=O)CCc2nc3ccccc3s2)c(=O)n(C)c1=O | 31.9* | -35.0 | 14.2 | 23.4 | -21.4 | 9.3
CC1(C)CC(=O)C(C(=O)C2CCN(S(=O)(=O)c3ccccc3)CC2)C(=O)C1 | -1.8 | 8.4 | 4.5 | -0.5 | 6.0 | 0.2
CC[C@H](C)[C@H]1CNC(=S)N1CC1CCN(CCCCc2ccccc2)CC1 | 20.2 | -18.4 | 37.3* | 0.8 | -15.1 | -3.4
C=C1SC(Nc2c(C)cccc2C)=NC12CCCCC2 | 22.1 | -11.1 | 29.2* | -0.7 | -15.0 | -6.2
CC1=NN(C(=O)COc2ccc(C)c(C)c2)C(O)(c2ccc(Cl)cc2)C1 (stereo unspecified) | 2.7 | 4.0 | -5.4 | 2.6 | 21.8* | -0.3
CC1(C)C(=O)NCCN1C(=O)CC1C(=O)NCCN1Cc1cccc(C(F)(F)F)c1 (stereo unspecified) | 4.0 | 2.4 | -12.0 | 1.2 | 7.2 | -2.9
Cc1ccc(S(=O)(=O)N(C)CC(=O)NCc2ccncc2)cc1 | 2.0 | -1.8 | -3.5 | 0.3 | 4.2 | -1.2
Clc1cccc(Oc2cnc3ccccc3n2)c1 | 0.5 | 8.3 | 3.1 | -1.0 | 30.0* | 1.4
Nc1c(C(=O)C2CC2)sc2nc(-c3ccccc3)cc(C(F)(F)F)c12 | 1.3 | 20.1* | -1.1 | 1.7 | 5.3 | 1.7
CCCCNC(=O)c1cc(-c2ccccc2)sc1N | -15.1 | 21.0* | -7.9 | 1.8 | 17.8 | 7.3
Cn1ccnc1SCC(=O)NC1CCCCC1 | 0.9 | -2.6 | 3.3 | 0.3 | 12.9 | 0.1
NCCCCCc1nnc(SC/C=C/c2ccccc2)o1 | 10.2 | -8.8 | 38.5* | 1.8 | -25.5 | -7.1
COc1ccc(NC(=O)c2cccc(N3C(=O)C4CCC(C)CC4C3=O)c2)c(OC)c1 (stereo unspecified) | 23.3 | -6.4 | 9.2 | 10.8 | -10.9 | -1.4

From PubChem
